Our source for the yeast fitness values is the RNAGym collection of RNA variant scans (doi:10.1126/science.aae0568).

This sample holds only a part of the variants without activity.

B1: tRNA (parent)
chain: GUUCCGUUGGCGUAAUGGUAACGCGUCUCCCUCCUAAGGAGAAGACUGCGGGUUCGAGUCCCGUACGGAACG

In the data set the parent is B1. Nature of the data set: yeast fitness relative to wild type (ratio to wild type); higher = fitter; tRNA-Arg(CCU), competitive growth, 37 C, YPD. In outline:
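Changes in genotype frequencies gave Darwinian fitness relative to wild type. Frequencies were read by 100-nucleotide paired-end sequencing of gene amplicons before and after pooled Saccharomyces cerevisiae strains, carrying tRNA-Arg(CCU) gene variants at the native locus, were competed in YPD at 37°C for 24 hours in six replicates. A genotype was kept only with ≥ 100 starting reads, and estimates < 0.5 were set to 0.5.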
U3C C27G G48C: the yeast fitness amounted to 0.522. In the case of U3C A40G C46A U53C, the yeast fitness worked out at 0.663. As for U3C C5A G18C A45C G56C C60U G68U, the yeast fitness was no more than 0.5. With U3C G12A C30U G44A C61U, the yeast fitness was no more than 0.5. As to U3C C31G G67U, the yeast fitness was no more than 0.5.

For U3C A40U G58A A69C, the yeast fitness came out at 0.656.

U3C G9A A42U A70U: the yeast fitness is no more than 0.5. Under U3C C11A U32G G39A C61A C62A stands no more than 0.5. Turning to U3C A43U A45G G63A, the yeast fitness is no more than 0.5. Consider U3C A70C, for which the yeast fitness amounted to 0.993. For the variant U3C A70G, the yeast fitness was 0.944. With U3C G39A G67U the figure was no more than 0.5; with U3C C24U U26C G63A A65G, no more than 0.5; with U3C C5G C30G A36C, no more than 0.5. With U3C G50C the figure was 0.714; with U3C C30A A65G, 0.702.

For U3C C27G C33U A43U, the yeast fitness was no more than 0.5. As to U3C A42U A45U U64C, the yeast fitness was 0.885.

U3C C31G U32C G38C C46G G48C G68C: the yeast fitness is no more than 0.5. As for U3C C11A A21G U28C U32G, the yeast fitness is no more than 0.5. For U3C C34A G52A, the yeast fitness was no more than 0.5.

As for U3C C31U A43G A69U, the yeast fitness stood at 0.733.

U3C G23A C34U A40U A42U U64A: the yeast fitness is no more than 0.5. With U3C C27U G56A C61A the figure was no more than 0.5; with U3C G9A C30A G67U, no more than 0.5; with U3C C29U A36U C66U G67A, no more than 0.5. In the case of U3C A42C A65U, the yeast fitness stood at 0.651.

Take U3C A45C: the yeast fitness was 0.856. With U3C A45U the figure was 0.999; with U3C C31U C49U, 0.919; with U3C C31U C62G, 0.665. For U3C G12A C49U, the yeast fitness amounted to 0.569. U3C C11U A40U G58A: the yeast fitness was found to be 0.627. With U3C C34A G44A U54A the figure was no more than 0.5; with U3C C22G C62U, 0.64.

As to U3C G38A C61U, the yeast fitness was 0.564. On to U3C C4G G12C G44C A57U, for which the yeast fitness is no more than 0.5. For U3C G23A, the yeast fitness was found to be 0.701. With U3C C34U U53C the figure was no more than 0.5. As to U3C G18C C31G U59A G67A, the yeast fitness was no more than 0.5. Consider U3C G6A, for which the yeast fitness was found to be 0.866. On to U3C G6C, for which the yeast fitness was determined as 0.753. Regarding U3C G9A A15U C30A C34A A42G, the yeast fitness was no more than 0.5. As for U3C G12C, the yeast fitness was 0.716. On to U3C G12A A45U A69C, for which the yeast fitness is no more than 0.5. On to U3C C27G C49G, for which the yeast fitness is no more than 0.5. U3C C31U C61A: the yeast fitness worked out at 0.567. As for U3C C24G C31G C61G, the yeast fitness is no more than 0.5. Regarding U3C C4G C22G C33U A36C A40U, the yeast fitness is no more than 0.5. As to U3C C4A A15C C27G C33U C61G, the yeast fitness is no more than 0.5. Under U3C C27U C30U U53A A69C stands no more than 0.5; under U3C G25C C62U G68A, 0.796. In the case of U3C C31U C66U, the yeast fitness is 0.898. For the variant U3C C5A U8A G25A A45G, the yeast fitness is no more than 0.5. Take U3C G9A A20C C29U G50C U59G C62U G68A: the yeast fitness is no more than 0.5. For U3C C27G, the yeast fitness turned out to be 0.714.

As to U3C G23C C27G C61G, the yeast fitness is 0.539. Turning to U3C C5G U19G C31A C46A G56A A57U, the yeast fitness was no more than 0.5.

Turning to U3C C22U, the yeast fitness was found to be 0.824. On to U3C C22A, for which the yeast fitness was determined as 0.79. Consider U3C C30G A43C C60G C66G A69G, for which the yeast fitness is no more than 0.5. As to U3C A42U C61G, the yeast fitness was determined as 0.66. Turning to U3C G10A, the yeast fitness amounted to 0.718. In the case of U3C C24G G50C G68C, the yeast fitness is no more than 0.5. With U3C A40G C46A the figure was 0.966. For U3C C11U U53C, the yeast fitness is 0.588.

For U3C C27G C33A G51A, the yeast fitness was no more than 0.5. For U3C C24A C55A, the yeast fitness is no more than 0.5.

As for U3C C4U A20C A21U C27G A42U G52A, the yeast fitness is no more than 0.5. As for U3C G9A A57G A65U, the yeast fitness is no more than 0.5. Turning to U3C C24U C55G, the yeast fitness was no more than 0.5. Consider U3C G18A U32G A43C G51A, for which the yeast fitness was determined as 0.626. In the case of U3C C31U G63A, the yeast fitness was 0.771. As to U3C C60G G67C, the yeast fitness is no more than 0.5. Under U3C G17C C29G C49G stands 0.885; under U3C C30G A43C G48A, no more than 0.5. With U3C C5U A21G C34G, the yeast fitness was no more than 0.5. Regarding U3C C27A C31G, the yeast fitness was found to be 0.604.

As for U3C A43U U53A, the yeast fitness is no more than 0.5.

As for U3C G18A U53A U54G G63A, the yeast fitness was no more than 0.5.

As to U3C C4U C24U C62U A69U, the yeast fitness stood at 0.638.

As for U3C G9C C11U C29G C30A U64G A69C, the yeast fitness was no more than 0.5. On to U3C G23C C62G, for which the yeast fitness came out at 0.535. For U3C A57C A65U, the yeast fitness is no more than 0.5. As for U3C C5G C11G A45C, the yeast fitness is no more than 0.5. On to U3C C30G G52A A70U, for which the yeast fitness came to 0.641. On to U3C G25C C34U G56A, for which the yeast fitness is no more than 0.5. With U3C G9A C11U the figure was 0.808; with U3C C29U C60G, 0.568; with U3C C5A C11G A20U G25C G56A G58A G67C, no more than 0.5. U3C C11A C31A A42G G68C: the yeast fitness is no more than 0.5. For U3C C31U A42G, the yeast fitness worked out at 0.798. U3C C30G C62A: the yeast fitness is no more than 0.5. In the case of U3C C31U U59G, the yeast fitness was determined as 0.579. As for U3C G44C A70C, the yeast fitness is 0.602.

As for U3C C11U C46U, the yeast fitness turned out to be 1.1. With U3C C61G, the yeast fitness was 0.604. With U3C C61U the figure was 0.847; with U3C C22U A36U C62U, no more than 0.5. Take U3C C5G A15G: the yeast fitness is no more than 0.5. Regarding U3C G39C, the yeast fitness is 0.695. Take U3C G18A U53A U54G A70G: the yeast fitness is no more than 0.5. In the case of U3C C29G G38A A43G G50A, the yeast fitness was no more than 0.5. With U3C A57G A70U, the yeast fitness amounted to 0.564. Regarding U3C C49A G51C, the yeast fitness turned out to be 0.694.

U3C A43U A45G: the yeast fitness is 0.567. In the case of U3C C11A C27G C33A A43C C46A A70U, the yeast fitness came out at 0.528.

Turning to U3C C4U A15G U26A U32A C60G G67A, the yeast fitness is no more than 0.5.

Turning to U3C A40C C61G, the yeast fitness was 0.576.

As to U3C A57G A69U, the yeast fitness was determined as 0.599. Regarding U3C C34A G44A G52A C55U A70G, the yeast fitness was no more than 0.5. Turning to U3C C5G, the yeast fitness came to 0.761. Under U3C G9A G68A stands 0.843; under U3C A45U G50A, 0.849. For U3C C4U C5G U16C C24G A42C G58A, the yeast fitness was no more than 0.5. For U3C C11U C31U, the yeast fitness amounted to 0.782. With U3C G12C A37U G51A C62U G63A the figure was no more than 0.5; with U3C C29G G56A C62G C66G, no more than 0.5; with U3C G9A A14G C66U, no more than 0.5. Turning to U3C C5G C61U, the yeast fitness was no more than 0.5.

As to U3C C27G C49A A70G, the yeast fitness was found to be 0.593. U3C C30A A40U: the yeast fitness stood at 0.634. With U3C C31U A40C the figure was 0.654. Consider U3C G9C C11U C30G A43C U64C, for which the yeast fitness was no more than 0.5. As for U3C C4A A45G, the yeast fitness worked out at 0.531. Take U3C G25A: the yeast fitness came out at 0.968.

Turning to U3C C22A A45C C62G A65U, the yeast fitness came to 0.64. With U3C C24G the figure was 0.642. Regarding U3C G9A C34U A65U, the yeast fitness is no more than 0.5. U3C A65C: the yeast fitness came out at 1.

Regarding U3C A65U, the yeast fitness turned out to be 0.997. With U3C C22G G25A the figure was 1.02. As to U3C G39C G63A, the yeast fitness was 0.533. In the case of U3C C27U G58C A69C, the yeast fitness was 0.793.

Take U3C A45C G48A U54C: the yeast fitness was 0.751. With U3C C27G C33G G51C C60U C61U the figure was no more than 0.5; with U3C A43U G44C U64C, 0.567; with U3C C24U C62U, 0.725. Regarding U3C G44C, the yeast fitness was 0.908. Consider U3C G44A, for which the yeast fitness stood at 0.993. With U3C C30U G38A G44C U54A the figure was no more than 0.5; with U3C C46U U64C, 0.802. U3C G12C A37U G51A C62U: the yeast fitness was 0.607. For the variant U3C A43C C61U, the yeast fitness amounted to 0.707. As for U3C A43C C61A, the yeast fitness worked out at 0.612.

Turning to U3C G10C C30U U54A, the yeast fitness is no more than 0.5.

With U3C C34G A65G, the yeast fitness came to 0.757. With U3C C24G C61U, the yeast fitness was determined as 0.528. U3C G17A C60A C66U: the yeast fitness is no more than 0.5. As for U3C C5G G38A A65G C66G, the yeast fitness was no more than 0.5. For U3C C33G C60A C66G, the yeast fitness was no more than 0.5. Under U3C A40G C62U A65U stands no more than 0.5. On to U3C C5G G63C C66G, for which the yeast fitness was no more than 0.5. Consider U3C C30G C31U C60G C61G, for which the yeast fitness was 0.571.

With U3C C31U U47C, the yeast fitness was 0.864.

For U3C G25C A37U G44A, the yeast fitness came to 0.705. With U3C C49U the figure was 0.891; with U3C G9C C11U C30G A43C C55U, no more than 0.5; with U3C G50A G68C, 0.609.

On to U3C G9A, for which the yeast fitness was found to be 1.04. Take U3C G9C: the yeast fitness was determined as 0.712. With U3C C22U C31U the figure was 0.691; with U3C G17U C31A, no more than 0.5; with U3C G10A U54C G56C G58A, 0.553.

On to U3C G9A G50A, for which the yeast fitness came to 0.838. On to U3C C22G C31U U53C, for which the yeast fitness was no more than 0.5. Take U3C G17A C29U C33U C60G: the yeast fitness is no more than 0.5.
